By pIC50 is commonly meant −log10 of the IC50, conventionally taken in molar units. What is called IC25 is the point of the concentration-response curve where the effect stands at 25%. Read a high IC25 as a need for much substance. The IC50 is the concentration that gives 50% inhibition.

The text below walks through data of ChEMBL document CHEMBL6134787, “Fexinidazole optimization: enhancing anti-leishmanial profile, metabolic stability and hERG safety” (RSC Med Chem, 2024).

The structures appear in SMILES notation. pIC50: −log10 of the molar value.

T1 sequence (Q12809 whole entry): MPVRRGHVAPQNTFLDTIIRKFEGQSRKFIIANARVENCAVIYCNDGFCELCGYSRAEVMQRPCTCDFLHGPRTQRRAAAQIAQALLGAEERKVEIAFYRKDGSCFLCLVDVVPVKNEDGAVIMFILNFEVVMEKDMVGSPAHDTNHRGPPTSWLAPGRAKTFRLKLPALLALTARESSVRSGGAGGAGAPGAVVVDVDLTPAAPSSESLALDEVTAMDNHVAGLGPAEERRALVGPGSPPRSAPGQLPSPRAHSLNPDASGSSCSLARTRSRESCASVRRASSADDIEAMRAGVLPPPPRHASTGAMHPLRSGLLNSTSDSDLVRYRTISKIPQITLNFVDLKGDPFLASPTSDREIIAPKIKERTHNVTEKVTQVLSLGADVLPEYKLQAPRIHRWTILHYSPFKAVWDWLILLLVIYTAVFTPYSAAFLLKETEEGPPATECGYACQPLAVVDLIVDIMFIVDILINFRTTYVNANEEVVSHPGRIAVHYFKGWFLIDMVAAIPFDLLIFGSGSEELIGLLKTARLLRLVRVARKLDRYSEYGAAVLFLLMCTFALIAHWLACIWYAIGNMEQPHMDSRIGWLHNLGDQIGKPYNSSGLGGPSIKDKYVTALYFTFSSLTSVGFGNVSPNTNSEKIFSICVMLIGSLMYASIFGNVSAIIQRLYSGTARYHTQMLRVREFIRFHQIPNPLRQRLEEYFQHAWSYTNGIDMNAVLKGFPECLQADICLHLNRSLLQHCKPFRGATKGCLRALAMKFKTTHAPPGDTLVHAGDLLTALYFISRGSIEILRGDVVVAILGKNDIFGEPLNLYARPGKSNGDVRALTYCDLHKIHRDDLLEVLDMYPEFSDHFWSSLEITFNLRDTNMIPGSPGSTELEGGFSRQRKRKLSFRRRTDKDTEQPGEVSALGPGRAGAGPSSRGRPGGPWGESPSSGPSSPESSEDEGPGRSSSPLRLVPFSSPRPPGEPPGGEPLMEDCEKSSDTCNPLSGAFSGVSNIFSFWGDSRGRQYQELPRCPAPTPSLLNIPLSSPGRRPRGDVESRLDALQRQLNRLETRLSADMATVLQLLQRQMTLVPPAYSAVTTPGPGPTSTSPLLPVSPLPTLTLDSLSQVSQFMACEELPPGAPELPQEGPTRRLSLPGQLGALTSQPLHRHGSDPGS
Chain of hERG (KCNH2) (Q12809 whole entry): as above

The subject of the first data set is Leishmania braziliensis. Put plainly: Antileishmanial activity against wild type Leishmania braziliensis UA847 promastigotes […] assessed as inhibition of parasite growth incubated for 72 hrs by automatic microtiter plate reader analysis. Format: functional, organism-based.
Conditions: not given
In outline:
(§1)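 Promastigotes were grown in Schneider's medium (4 mM glutamine, gentamicin, 10% heat-inactivated FBS, pH 6.9, 27 °C). Cells were seeded at 1.5 × 10^5/well and exposed to a concentration series for 72 h at 27 °C.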
`C[S+]([O-])c1ccc(C(=O)Nc2ccc3c(c2)B(O)OC3(C)C)cc1` (stereo unspecified): the negative logarithm of the IC50 (pIC50) is < 4.70.

Consider `CSc1ccc(C(=O)Nc2ccc3c(c2)B(O)OC3(C)C)cc1`, for which the negative logarithm of the IC50 (pIC50) is 5.36.

The next data set has as its system Leishmania donovani. The data set is described as follows: Antileishmanial activity against wild type Leishmania donovani HU3 promastigotes […] assessed as inhibition of parasite growth incubated for 72 hrs by automatic microtiter plate reader analysis. Type of data set: functional, organism-based.
Conditions: not given
For `C[S+]([O-])c1ccc(C(=O)Nc2ccc3c(c2)B(O)OC3(C)C)cc1` (stereo unspecified), the negative-log IC50 (pIC50) was < 4.77.

Take `CSc1ccc(C(=O)Nc2ccc3c(c2)B(O)OC3(C)C)cc1`: the negative logarithm of the IC50 (pIC50) was 4.92.

For the next data set, the target named is T1, Voltage-gated inwardly rectifying potassium channel KCNH2 (Homo sapiens, UniProt Q12809). Put plainly: (§2) Inhibition of human ERG stably overexpressed in HEK293 cells assessed as remaining activity at 6 uM incubated for 30 mins by FLIPR assay. Type of data set: toxicity, cell-based. As to conditions: hek293, 0.5 h, 6 µM. In outline:
(§3)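 HEK-293 cells stably expressing hERG, seeded at 60 000/well and grown 24 h. Compounds were added in DMSO (final 0.5%) and incubated 30 min in the dark. After 20 s baseline, Tl+ stimulus (3 mM) was added and fluorescence (ex 485/em 535 nm) recorded for 2.5 min.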
Regarding `C[S+]([O-])c1ccc(C(=O)Nc2ccc3c(c2)B(O)OC3(C)C)cc1` (stereo unspecified), the “inhibition (INH)” value is “Not_active”.

Another data set has as its target hERG (KCNH2) (Homo sapiens, UniProt Q12809). The description is as §2. Format: toxicity, cell-based. As to conditions: HEK293 cells stably overexpressing hERG, read-out: Activity. In outline: as §3
On the technique in general: The hERG channel carries a current that helps repolarise heart muscle cells.
As to `CSc1ccc(C(=O)Nc2ccc3c(c2)B(O)OC3(C)C)cc1`, the activity at 0.5 h, 6 µM was found to be 66%.

Another data set deals with Leishmania amazonensis. The data set is described as follows: Antileishmanial activity against wild type Leishmania amazonensis LV78 promastigotes […] assessed as inhibition of parasite growth incubated for 72 hrs by automatic microtiter plate reader analysis. Format: functional, organism-based.
Conditions: not given
The procedure, abridged:
as §1
In the case of `C[S+]([O-])c1ccc(C(=O)Nc2ccc3c(c2)B(O)OC3(C)C)cc1` (stereo unspecified), the pIC50 is < 4.70.

`CSc1ccc(C(=O)Nc2ccc3c(c2)B(O)OC3(C)C)cc1`: the pIC50 was 5.44.

The next data set addresses T1, Voltage-gated inwardly rectifying potassium channel KCNH2. Put plainly: Inhibition of human ERG stably overexpressed in HEK293 cells incubated for 30 mins by FLIPR assay. Type of data set: toxicity, cell-based. As to conditions: human, hek293, 0.5 h; time 30 min.
Compound `C[S+]([O-])c1ccc(C(=O)Nc2ccc3c(c2)B(O)OC3(C)C)cc1` (stereo unspecified) came in with an IC25 of 25.7 µM.

On to `CSc1ccc(C(=O)Nc2ccc3c(c2)B(O)OC3(C)C)cc1`, for which the concentration for an effect of 25% (IC25) was > 6.2 µM.

Another data set relates to Leishmania amazonensis. The data set is described as follows: Antileishmanial activity against wild type Leishmania amazonensis LV78 amastigotes infected in mouse peritoneal macrophage assessed as inhibition of parasite growth incubated for 72 hrs by giemsa staining based analysis. Format: functional, organism-based.
Conditions: not given
The procedure, abridged: (§4)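 Mouse peritoneal macrophages (1 × 10^5/well on coverslips, DMEM + 10% heat-inactivated FBS, penicillin/streptomycin) adhered overnight at 37 °C, 5% CO2. They were infected overnight with late-log promastigotes at a 20:1 parasite:macrophage ratio. Cells were then treated with compound for 72 h at 37 °C and Giemsa-stained. Amastigotes per 100 macrophages were counted to derive IC50; mean ± SD of 3–4 independent experiments.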
On to `CSc1ccc(C(=O)Nc2ccc3c(c2)B(O)OC3(C)C)cc1`, for which the pIC50 was < 5.00.

System in a further data set: not listed separately
The data set is described as follows: Hepatotoxicity against mouse TAMH cells assessed as cell viability at 7.8 to 125 uM incubated for 24 to 48 hrs by MTT assay. Format: toxicity, cell-based. As to conditions: dose lower 7.8 µM, time lower 24 hrs, dose upper 125 µM, time upper 48 hrs, read-out: Activity. In outline: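 TAMH mouse liver cells in FCS-free DMEM/F12 with 5% PANEXIN NTA, 10 mM nicotinamide and gentamicin. Seeded at 20 000/well and attached 24 h at 37 °C, 5% CO2. DMSO-diluted compounds were applied for 24 or 48 h. MTT was added for 4 h, formazan dissolved in DMSO and A570 read. Viability was background-corrected and expressed relative to DMSO controls; mean ± SD, ≥3 experiments.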
(Formazan colour is commonly taken as a measure of viable cells.)
Take `C[S+]([O-])c1ccc(C(=O)Nc2ccc3c(c2)B(O)OC3(C)C)cc1` (stereo unspecified): the viability at up to 125 µM is > 50%.

For `CSc1ccc(C(=O)Nc2ccc3c(c2)B(O)OC3(C)C)cc1`, the viability at up to 125 µM is > 50%.

System in the next data set: not listed separately
Put plainly: Hepatotoxicity against human HepG2 cells assessed as cell viability at 125 uM incubated for 48 hrs by MTT assay. Format: toxicity, cell-based. The conditions noted are these: HepG2 cells, read-out: Activity. The procedure, abridged:
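HEP-G2 cells in RPMI 1640 + 10% heat-inactivated FBS, penicillin/streptomycin. Seeded at 15 000/well and attached 24 h at 37 °C, 5% CO2. Compounds were serially diluted in DMSO, with 24 or 48 h exposure. MTT (2.5 mg/mL solution) was added for 4 h, formazan dissolved in DMSO and A570 read. Viability was background-corrected against DMSO-treated cell controls; mean ± SD, ≥3 experiments.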
Consider `C[S+]([O-])c1ccc(C(=O)Nc2ccc3c(c2)B(O)OC3(C)C)cc1` (stereo unspecified), for which the viability at 48 h, 125 µM was determined as 54.2%.

On to `CSc1ccc(C(=O)Nc2ccc3c(c2)B(O)OC3(C)C)cc1`, for which the viability at 48 h, 125 µM came to 54%.

The test system of another data set is Leishmania donovani. The data set is described as follows: Antileishmanial activity against miltefosine resistant Leishmania donovani HU3MILR40 amastigotes infected in mouse peritoneal macrophage assessed as inhibition of parasite growth incubated for 72 hrs by giemsa staining based analysis.
Conditions: not given
Type of data set: functional, organism-based. In outline: (§5)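 Mouse peritoneal macrophages in DMEM + 10% heat-inactivated FBS, penicillin/streptomycin; 1 × 10^5 cells per well on coverslips, adhered overnight at 37 °C, 5% CO2, non-adherent cells washed off. Infected overnight with late-log promastigotes at parasite:macrophage 40:1. Compound exposure 72 h at 37 °C; Giemsa stain, amastigotes per 100 macrophages counted, IC50 derived; means ± SD of 3–4 independent experiments.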
For the compound `CSc1ccc(C(=O)Nc2ccc3c(c2)B(O)OC3(C)C)cc1`, the negative logarithm of the IC50 (pIC50) is < 5.00.

A further data set concerns Leishmania donovani. The data set is described as follows: Antileishmanial activity against miltefosine resistant Leishmania donovani HU3MILR40 promastigotes […] assessed as inhibition of parasite growth incubated for 72 hrs by automatic microtiter plate reader analysis.
Conditions: not given
Type of data set: functional, organism-based. The procedure, abridged:
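Promastigote (free parasite) assay: Schneider's Drosophila medium with 4 mM glutamine, 25 μg mL−1 gentamicin, 10% heat-inactivated FBS, pH 6.9, 27 °C. 1.5 × 10^5 promastigotes per well exposed to a concentration series for 72 h at 27 °C.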
Regarding `C[S+]([O-])c1ccc(C(=O)Nc2ccc3c(c2)B(O)OC3(C)C)cc1` (stereo unspecified), the pIC50 was < 4.70.

`CSc1ccc(C(=O)Nc2ccc3c(c2)B(O)OC3(C)C)cc1`: the negative-log IC50 (pIC50) was 4.81.

System in another data set: not listed separately
The data set is described as follows: Cytotoxicity against mouse L929 cells assessed as inhibition of cell growth incubated for 72 hrs by MTS assay. Format: toxicity, cell-based.
Conditions: not given
The procedure, abridged: (§6)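 Cells in DMEM + 10% heat-inactivated FBS with penicillin/streptomycin at 37 °C, 5% CO2. They were seeded at 1 × 10^4/well and incubated with a concentration series for 72 h at 37 °C. Viability was read by MTS/PMS assay at 490 nm and IC50 derived.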
Take `C[S+]([O-])c1ccc(C(=O)Nc2ccc3c(c2)B(O)OC3(C)C)cc1` (stereo unspecified): the 50% inhibitory concentration (IC50) at 72 h was > 100 µM.

For `CSc1ccc(C(=O)Nc2ccc3c(c2)B(O)OC3(C)C)cc1`, the 50% inhibitory concentration (IC50) at 72 h is > 100 µM.

System in a further data set: not listed separately
The data set is described as follows: Metabolic stability in rat liver S9 fraction assessed as compound remaining at 20 uM measured after 32 mins in presence of NADP and GSH by HPLC analysis. Format: ADME, subcellular. The conditions noted are these: read-out: Stability. In outline: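 Rat liver S9 (final 4 mg/mL) in 50 mM phosphate pH 7.4 with NADPH-regenerating system (0.3 mM NADP+, 5.3 mM glucose-6-phosphate, G6PDH), 10 mM MgCl2 and 5 mM EDTA. Pre-warmed 10 min at 37 °C, then 20 μM compound and 5.5 μM GSH added. Samples taken at 0, 16 and 32 min were quenched in ice-cold acetonitrile. HPLC (254/280 nm) peak area was expressed relative to 0 min.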
For the compound `C[S+]([O-])c1ccc(C(=O)Nc2ccc3c(c2)B(O)OC3(C)C)cc1` (stereo unspecified), the remaining at 32 min, 20 µM was 100%.

With `CSc1ccc(C(=O)Nc2ccc3c(c2)B(O)OC3(C)C)cc1`, the remaining at 32 min, 20 µM was 61.3%.

System in another data set: not listed separately
Put plainly: Cytotoxicity against mouse peritoneal macrophage assessed as inhibition of cell growth incubated for 72 hrs by giemsa staining based analysis. Type of data set: toxicity. As to conditions: peritoneal macrophages.
Consider `CSc1ccc(C(=O)Nc2ccc3c(c2)B(O)OC3(C)C)cc1`, for which the half-maximal inhibitory concentration (IC50) at 72 h was > 100 µM.

The subject of a further data set is RAW264.7. The data set is described as follows: Cytotoxicity against mouse RAW264.7 cells assessed as inhibition of cell growth incubated for 72 hrs by MTS assay. Type of data set: functional, cell-based. The conditions noted are these: RAW264.7, 72 h. The procedure, abridged:
as §6
Regarding `C[S+]([O-])c1ccc(C(=O)Nc2ccc3c(c2)B(O)OC3(C)C)cc1` (stereo unspecified), the pIC50 is < 4.00.

Consider `CSc1ccc(C(=O)Nc2ccc3c(c2)B(O)OC3(C)C)cc1`, for which the negative logarithm of the IC50 (pIC50) is 4.13.

The test system of another data set is Leishmania braziliensis. Put plainly: Antileishmanial activity against wild type Leishmania braziliensis UA847 amastigotes infected in mouse peritoneal macrophage assessed as inhibition of parasite growth incubated for 72 hrs by giemsa staining based analysis. Type of data set: functional, organism-based.
Conditions: not given
In outline: as §4
As to `CSc1ccc(C(=O)Nc2ccc3c(c2)B(O)OC3(C)C)cc1`, the pIC50 is < 5.00.

Another data set deals with Leishmania major. Put plainly: Antileishmanial activity against wild type Leishmania major FV1 promastigotes […] assessed as inhibition of parasite growth incubated for 72 hrs by automatic microtiter plate reader analysis. Type of data set: functional, organism-based.
Conditions: not given
The procedure, abridged:
as §1
With `C[S+]([O-])c1ccc(C(=O)Nc2ccc3c(c2)B(O)OC3(C)C)cc1` (stereo unspecified), the pIC50 was < 4.70.

On to `CSc1ccc(C(=O)Nc2ccc3c(c2)B(O)OC3(C)C)cc1`, for which the pIC50 was 5.41.

System in a further data set: not listed separately
The data set is described as follows: Metabolic stability in rat liver microsome assessed as compound remaining at 20 uM measured after 32 mins in presence of NADP and GSH by HPLC analysis. As to conditions: liver microsomes, read-out: Stability. Type of data set: ADME. In outline:
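Rat liver microsomes (final 2 mg/mL) in 50 mM phosphate pH 7.4 with 0.3 mM NADP+, 5.3 mM glucose-6-phosphate, G6PDH, 10 mM MgCl2 and 5 mM EDTA. 20 μM compound added at 37 °C. Aliquots at 0, 16 and 32 min were quenched in ice-cold acetonitrile and centrifuged. HPLC peak area at 254/280 nm was expressed relative to 0 min.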
Take `C[S+]([O-])c1ccc(C(=O)Nc2ccc3c(c2)B(O)OC3(C)C)cc1` (stereo unspecified): the remaining at 32 min, 20 µM came out at 95.2%.

On to `CSc1ccc(C(=O)Nc2ccc3c(c2)B(O)OC3(C)C)cc1`, for which the remaining at 32 min, 20 µM was 8%.

The next data set has as its system Leishmania donovani. Put plainly: Antileishmanial activity against wild type Leishmania donovani HU3 amastigotes infected in mouse peritoneal macrophage assessed as inhibition of parasite growth incubated for 72 hrs by giemsa staining based analysis. Format: functional, organism-based.
Conditions: not given
In outline: as §5
Take `CSc1ccc(C(=O)Nc2ccc3c(c2)B(O)OC3(C)C)cc1`: the pIC50 was < 5.00.
